This is a sample that favours compounds with a hit; in the whole collection about 3.3% have one here.
SENP7 block = SENP7 protease inhibition; Q9BQF6; recombinant SENP7, Z-RLRGG-aminoluciferin luminescence, 40 min; inhibition, % at 5 µM; 1.5% of 330,000 active; AID 434973;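 active = inhibition above about 50% at the single test dose, limit read from the data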
SENP8 block-1 = blocks the human protease SENP8; 1.2% of 330,000 active; purified SENP8, Z-RLRGG-aminoluciferin cleavage, luminescence; inhibition, % at 10 µM; AID 2540; in the data active = inhibition above about 50%
SENP8 block-2 = inhibitors of human SENP8 protease. Q96LD8. recombinant SENP8, Nedd8 substrate fluorescence. inhibition, % at 20 µM. 0.64% of 360,000 active; in the data active = inhibition mostly above about 40%, no sharp cut-off; inactive = mostly below about 27%
NRP1-CendR mod = alters CendR peptide binding to human NRP-1; AID 602438; FAM-RPARPAR peptide binding to NRP-1, fluorescence polarization; inhibition, % at 25 µM; 0.85% of 360,000 active; O14786;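 active = inhibition or corrected inhibition above about 18%, plus a signal ratio from 0.5 to 1.5, limit read from the data, passing the limit was not always enough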
SENP1 inh = inhibitors of human SENP1 SUMO protease catalytic domain. Q9P0U3. recombinant SENP1 catalytic domain, CyPet-SUMO1-YPet FRET cleavage. inhibition, % at 10 µM. 0.21% of 360,000 active. AID 624204;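 active = inhibition at least 30% at 10 µM, raw YFP signal under a set limit, fluorescence ratio 0.5 to 1.5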
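Test system: recombinant human SENP1 catalytic domain, His6-tagged / Medium: pH 8 Tris buffer with EDTA, NaCl, BME, BSA, NP40, catalase / Also added: SUMO1 FRET substrate flanked by Cypet and Ypet, 25 nM / Times: 50 min reaction at room temperature / Signal: FRET, CFP and YFP emission / Control set: no-enzyme low control and enzyme-plus-DMSO high control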
SENP6 block = blocks the human protease SENP6; Q9GZR1; Recombinant SENP6 catalytic domain, aminoluciferin luminescence; inhibition, % at 10 µM; 1.8% of 330,000 active; AID 2599;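 active = inhibition above about 50% at the single tested dose, limit read from the data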
SENP8 conf = human SENP8 inhibition, confirmed; shares compounds with SENP7 block; Recombinant SENP8, Z-RLRGG-aminoluciferin luminescence, 60 min; inhibition, % at 12.5 µM; 40% of 6,200 active; AID 488912;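 active = mean inhibition across replicates above about 50%, limit read from the data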
SENP6 confirm = human SENP6 inhibition, confirmed. shares compounds with SENP7 block. recombinant SENP6, Z-RLRGG-aminoluciferin luminescence. inhibition, % at 12.5 µM. 58% of 6,200 active. AID 488915
SENP7 conf = confirmation of human SENP7 protease inhibitors; 69% of 6,200 active; shares compounds with SENP7 block; recombinant SENP7, Z-RLRGG-aminoluciferin luminescence, 40 min; inhibition, % at 12.5 µM
Casp3 SENP sel = caspase-3 inhibition (SENP selectivity assay). shares compounds with SENP7 block. purified caspase-3, Z-DEVD-aminoluciferin luminescence, 60 min. inhibition, % at 12.5 µM. 60% of 6,200 active. AID 488918;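 active = mean inhibition above about 50%, limit read from the data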
SENP luc ctr = interferes with luciferase luminescence in SENP counter-screen. shares compounds with SENP7 block. Pre-incubated SENP8/Z-RLRGG-aminoluciferin, luciferase luminescence interference. inhibition, % at 12.5 µM. 39% of 6,200 active. AID 488919;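 active = mean inhibition above about 50% when retested at one dose, limit read from the data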
Large screens that a line does not name were inactive (follow-up assays come after a bar, where shown).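 The calls were made as follows, unless noted: active = mean inhibition above about 50% in the one-dose retest (limit read from the data); inactive = the rest.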

Cc1cccc(NC(=O)/C=C/c2cccs2)n1	SENP7 block 72, SENP6 block 67 | SENP8 conf 56 | SENP6 confirm 55 | SENP7 conf 84 | Casp3 SENP sel 77 | SENP luc ctr 66
NC(=O)c1ccsc1NC(=O)C1CCCN1S(=O)(=O)c1ccc(Cl)cc1 (stereo unspecified)	none
Cc1cccc(NC(=O)c2ccc3c(c2)OCCO3)c1	SENP7 block 92, SENP8 block-1 85, SENP6 block 86 | SENP8 conf inactive | SENP6 confirm 93 | SENP7 conf 101 | Casp3 SENP sel 94 | SENP luc ctr 90
O=C1C=CC(n2cc(F)c(=O)[nH]c2=O)O1 (stereo unspecified)	none (no result: SENP7 block, SENP8 block-1, SENP6 block)
O=C(CNC(=O)c1ccccc1Cl)N/N=C/c1ccc([N+](=O)[O-])s1	SENP6 block 69.7 | SENP8 conf inactive | SENP6 confirm inactive | SENP7 conf inactive | Casp3 SENP sel inactive | SENP luc ctr inactive
CCc1ccc(C(=O)/C=C/c2cnn(C)c2C)s1	SENP6 block 54 | SENP8 conf inactive | SENP6 confirm inactive | SENP7 conf inactive | Casp3 SENP sel inactive | SENP luc ctr inactive
CC1(C(=O)NS(=O)(=O)c2cccc(C#N)c2)CCN1C(=O)c1cccc2ccccc12 (stereo unspecified)	none (no result: SENP7 block, SENP8 block-1, SENP6 block)
O=C(Nc1ccc(Cl)cc1)Nc1ccccc1C(=O)NCc1ccco1	SENP7 block 96, SENP8 block-1 84, SENP6 block 91 | SENP8 conf 80 | SENP6 confirm 81 | SENP7 conf 99 | Casp3 SENP sel 78 | SENP luc ctr 78
CC(Nc1oc(-c2ccco2)nc1C#N)c1ccccc1 (stereo unspecified)	none
COc1ccc(C(=O)N/N=C/c2ccc(OC)c(COc3ccc(F)cc3)c2)cc1	none
N/C(=N\OC(=O)c1ccccc1Cl)c1cccc([N+](=O)[O-])c1	SENP7 block 90, SENP8 block-1 67, SENP6 block 75 | SENP8 conf 59 | SENP6 confirm 60 | SENP7 conf 91 | Casp3 SENP sel 59 | SENP luc ctr 81
Cc1cc(-n2cnnn2)ccc1C(C)C	none
O=C(COC(=O)C1CC2C=CC1C2)Nc1c(Br)cc([N+](=O)[O-])cc1Br (stereo unspecified)	none
O=C1/C(=C\c2cccnc2)CCc2ccccc21	SENP6 block 74 | SENP8 conf 75 | SENP6 confirm 63 | SENP7 conf inactive | Casp3 SENP sel inactive | SENP luc ctr 84
CC1(C(=O)NS(=O)(=O)c2ccccc2Cl)CCN1C(=O)CC1CCCC1 (stereo unspecified)	none (no result: SENP7 block, SENP8 block-1, SENP6 block)
O=C(NCCO)c1ccc2c3n(nc2c1)-c1ccccc1CO3	none
O=C(Nc1ccc(O)cc1C(=O)O)c1cccc(Br)c1	SENP7 block 83.1, SENP8 block-1 87.9, SENP6 block 95.5 | SENP8 conf 93.5 | SENP6 confirm 92.2 | SENP7 conf 98.5 | Casp3 SENP sel 90.4 | SENP luc ctr 91.5
Cc1ccc(S(=O)(=O)NC(=O)C2(C)CCN2C(=O)CCc2ccc(Cl)cc2Cl)cc1 (stereo unspecified)	none (no result: SENP7 block, SENP8 block-1, SENP6 block)
O=C(Nc1ccc(O)cc1C(=O)O)c1cccs1	SENP6 block 50.1 | SENP8 conf 52.3 | SENP6 confirm inactive | SENP7 conf 82.5 | Casp3 SENP sel 79.4 | SENP luc ctr 60.8
Cc1ccc(C(=O)Nc2ccc3c(c2)OCCO3)c(C)c1	SENP7 block 89, SENP8 block-1 81, SENP6 block 91 | SENP8 conf 88 | SENP6 confirm 88 | SENP7 conf 97 | Casp3 SENP sel 93 | SENP luc ctr 87
COc1ccc(S(=O)(=O)N2CCN(c3ccccn3)CC2)cc1[N+](=O)[O-]	SENP6 block 85 | SENP8 conf inactive | SENP6 confirm inactive | SENP7 conf inactive | Casp3 SENP sel inactive | SENP luc ctr inactive
CCOC(=O)c1cccc(NC(=O)c2ccc3c(c2)OCO3)c1	SENP6 block 60 | SENP8 conf 51 | SENP6 confirm inactive | SENP7 conf 74 | Casp3 SENP sel 54 | SENP luc ctr inactive
CC(=NNC(=S)N1CCCCC1)c1cccc(C)n1	none (no result: SENP7 block, SENP8 block-1, SENP6 block)
CN(C)c1ccc(/C=N/NC(=O)c2ccccn2)cc1	SENP7 block 91.0, SENP8 block-1 76.1, SENP6 block 80.1 | SENP8 conf inactive | SENP6 confirm 85.4 | SENP7 conf 98.5 | Casp3 SENP sel 95.1 | SENP luc ctr 65.7
COc1ccc(-n2ncc3c(SCC(=O)N4CCN(c5ccccc5OC)CC4)ncnc32)cc1	SENP8 block-1 69 | SENP8 conf inactive | SENP6 confirm inactive | SENP7 conf inactive | Casp3 SENP sel inactive | SENP luc ctr inactive
O=S1(=O)CCN(C2CCCCCCC2)CC1	none (no result: SENP7 block, SENP8 block-1, SENP6 block)
O=S1(=O)C[C@@H](N2CCN(CC3CC3)CC2)[C@H](COCc2ccccc2)N1	none (no result: SENP7 block, SENP8 block-1, SENP6 block)
C=C1C(=O)c2sccc2C(c2ccc(OC)c(OC)c2)C1COC(C)=O (stereo unspecified)	none (no result: SENP7 block, SENP8 block-1, SENP6 block)
Fc1ccc2nc(N3CCCC3)sc2c1	SENP7 block 56 | SENP8 conf inactive | SENP6 confirm inactive | SENP7 conf 85 | Casp3 SENP sel 69 | SENP luc ctr inactive
N#Cc1c(/N=C/c2ccc(Br)s2)sc2c1CCC2	none (no result: SENP7 block, SENP8 block-1, SENP6 block)
CC1(C)CC(=O)C=C(c2cccc(OC(=O)c3ccc(Br)cc3)c2)C1=O	none (no result: SENP7 block, SENP8 block-1, SENP6 block)
Cc1ccc(-c2cc(NC=O)c3ncc(-c4cnn(C)c4)n3c2)cc1	none (no result: SENP7 block, SENP8 block-1, SENP6 block)
Fc1cc(Cl)cc2ccc(-c3ccccc3)nc12	none (no result: SENP7 block, SENP8 block-1, SENP6 block)
O=C(Nc1ccn(CCCN2CCC(N3CCOCC3)CC2)c(=O)n1)OCc1ccccc1	none (no result: SENP7 block, SENP8 block-1, SENP6 block)
Cc1cc(N2CCOCC2)n2ncc(-c3ccccc3)c2n1	SENP7 block 57 | SENP8 conf 55 | SENP6 confirm 55 | SENP7 conf 84 | Casp3 SENP sel 63 | SENP luc ctr inactive
CCOC(=O)CNc1ccc2c(c1)OCO2	NRP1-CendR mod 34, SENP6 block 59 | SENP8 conf inactive | SENP6 confirm inactive | SENP7 conf inactive | Casp3 SENP sel inactive | SENP luc ctr inactive
CCOc1ccc(OCc2ccc(C(=O)O)o2)cc1	SENP7 block 96.2, SENP8 block-1 94.4, SENP6 block 97.0 | SENP8 conf 96.4 | SENP6 confirm 98.9 | SENP7 conf 102.1 | Casp3 SENP sel 79.9 | SENP luc ctr 97.4
